Results as given in paper PMC7745752 (The Journal of General Physiology, 2020).
Positions count from the first letter of the chain named.

Key:
TRPV3 E682Q/D727N = target: T1, TRPV3 E682Q/D727N (Mus musculus, UniProt Q8K424, D727N/E682Q); test: cell-based Ca2+ assay
T1 sequence (Q8K424 1-791 E682Q/D727N): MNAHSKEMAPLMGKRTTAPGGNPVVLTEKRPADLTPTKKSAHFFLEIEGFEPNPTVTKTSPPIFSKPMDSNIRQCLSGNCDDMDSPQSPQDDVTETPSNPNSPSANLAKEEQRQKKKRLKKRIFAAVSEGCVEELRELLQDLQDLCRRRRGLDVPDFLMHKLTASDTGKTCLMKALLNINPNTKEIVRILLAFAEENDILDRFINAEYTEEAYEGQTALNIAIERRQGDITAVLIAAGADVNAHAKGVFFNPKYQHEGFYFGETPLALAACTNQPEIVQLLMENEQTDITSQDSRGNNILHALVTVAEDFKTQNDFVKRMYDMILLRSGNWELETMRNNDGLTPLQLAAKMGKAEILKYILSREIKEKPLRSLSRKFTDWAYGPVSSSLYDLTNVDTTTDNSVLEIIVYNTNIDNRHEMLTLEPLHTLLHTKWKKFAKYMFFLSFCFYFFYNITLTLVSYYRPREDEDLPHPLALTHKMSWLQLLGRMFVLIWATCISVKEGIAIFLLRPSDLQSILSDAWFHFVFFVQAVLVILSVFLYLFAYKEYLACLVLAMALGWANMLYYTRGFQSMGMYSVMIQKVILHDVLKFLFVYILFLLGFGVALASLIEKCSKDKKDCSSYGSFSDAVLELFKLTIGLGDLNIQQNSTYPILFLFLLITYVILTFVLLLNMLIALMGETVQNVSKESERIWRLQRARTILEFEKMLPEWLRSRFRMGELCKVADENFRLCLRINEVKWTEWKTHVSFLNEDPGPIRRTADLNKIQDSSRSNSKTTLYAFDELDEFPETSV
In short: (§1)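 Ca2+ plate assay with FlexStation in HEK293 cells transiently expressing mutant mouse TRPV3. Fluo-4/AM loading was 5 µM for 60 min at 37°C in pH 7.4 ECS with probenecid; cells were then washed. Agonist was delivered robotically at varied concentrations, each well dosed once. Read-out was ex 494/em 525 nm at 0.67 Hz. AUC was normalized to the plate maximum, and EC50 was obtained by Hill fitting.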

TRPV3 E689Q/D727N = target: T2, TRPV3 E689Q/D727N (Mus musculus, UniProt Q8K424, D727N/E689Q); test: cell-based Ca2+ assay
T2 sequence (Q8K424 1-791 E689Q/D727N): T1 sequence (Q8K424 1-791 E682Q/D727N) with Q682E, E689Q
In short: as §1

[1] = target: T3, TRPV3 E682Q/E689Q/D727N (QQN) (Mus musculus, UniProt Q8K424, D727N/E682Q/E689Q); test: cell-based Ca2+ assay
T3 sequence (Q8K424 1-791 E682Q/E689Q/D727N): T1 sequence (Q8K424 1-791 E682Q/D727N) with E689Q
In short: (§2)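 Mouse TRPV3 (WT or mutant) was transfected into HEK293 cells in 96-well plates. Cells were loaded with 5 µM Fluo-4/AM, 0.02% Pluronic F-127 and 0.1% BSA in HEPES ECS (pH 7.4) at 37°C for 60 min, with 2 mM probenecid throughout. 2-APB was added once per well in ECS, or in Mes acidic solution giving final pH 5.6. AUC was normalized to the plate maximum, and EC50 at each pH came from a Hill fit.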

WT mouse TRPV3 [2] = target: T4, WT mouse TRPV3 (Mus musculus, UniProt Q8K424); test: whole-cell voltage-clamp recording in transfected HEK293 cells; assay type: cell-based; conditions: 300 µM carvacrol; for repeated stimulations needed to approach the maximal response: 30-s applications
T4 sequence (Q8K424 1-791): T1 sequence (Q8K424 1-791 E682Q/D727N) with Q682E, N727D
In short: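 Sensitization by intracellular pH: 300 µM carvacrol was applied repeatedly in whole-cell mode to HEK293 cells expressing mouse TRPV3. External solution was pH 7.4, nominally Ca2+-free. pHi was set to 7.2, 6.5 or 6.0 by CsCl/EGTA pipette solutions. The stimulation reaching maximal response was noted. Temperature was 22–24°C.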

[3] = target: T3, TRPV3 E682Q/E689Q/D727N (QQN); test: whole-cell voltage-clamp recording in transfected HEK293 cells; assay type: cell-based
WT mouse TRPV3 [4] = target: T4, WT mouse TRPV3; test: cell-based Ca2+ assay; conditions: pH 7.4 vs pH 5.6
In short: as §2

[5] = test system: TRPV3 C-terminal double and triple mutants (E682Q, E689Q, D727N combinations); test: cell-based Ca2+ assay; design: species or system mouse; conditions: pH 7.4 vs pH 5.6
In short: as §2

TRPV3 E631A = target: T5, TRPV3 E631A (Mus musculus, UniProt Q8K424, E631A); test: whole-cell voltage-clamp recording in transfected HEK293 cells; assay type: cell-based; conditions: n = 3
T5 sequence (Q8K424 1-791 E631A): T1 sequence (Q8K424 1-791 E682Q/D727N) with E631A, Q682E, N727D
In short: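 Whole-cell clamp at 22–24°C of HEK293 cells transiently expressing mutant mouse TRPV3. Pipette: 140 mM CsCl, 1 EGTA, pH 7.2. Bath: nominally Ca2+-free. 30 µM 2-APB was perfused at pHe 7.4, then in pH 5.0 Mes-buffered solution. Ramps ran −100 to +100 mV over 200 ms every second from 0 mV holding. Current ratio pHe 5.0/7.4 was taken at ±100 mV.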

| EC50 (TRPV3 E682Q/D727N) | EC50 (TRPV3 E689Q/D727N) | EC50 [1] | repeated stimulations needed to approach the maximal response (WT mouse TRPV3 [2]; pHi 6.0, external pH 7.4) | repeated stimulations needed to approach the maximal response (WT mouse TRPV3 [2]; pHi 7.2, external pH 7.4) | stimulation at which the highest level of response was reached ([3]; 300 µM carvacrol, 30-s applications, pHi 7.2, external pH 7.4) | ratio for 2-APB EC50 values obtained at pH 7.4 and pH 5.6 (WT mouse TRPV3 [4]) | ratio for 2-APB EC50 values obtained at pH 7.4 and pH 5.6 ([1]; pH 7.4 vs pH 5.6) | ratio for 2-APB EC50 values obtained at pH 7.4 and pH 5.6 [5] | 5.0:7.4 pH ratio of 2-APB-evoked current (TRPV3 E631A; +100 mV) | 5.0:7.4 pH ratio of 2-APB-evoked current (TRPV3 E631A; −100 mV) | delay in current development after the addition of 2-APB ([3]; 5 µM 2-APB, pHe 6.5, nominally Ca2+-free bath) | SMILES | decrease of carvacrol-evoked TRPV3 current by pH 5.5 compared with pH 7.4 (WT mouse TRPV3 [2]; presensitized cells, +80 mV, nominally Ca2+-free bath) |
| --- | --- | --- | --- | --- | --- | --- | --- | --- | --- | --- | --- | --- | --- |
| 197 ± 7.8 µM | 60.2 ± 3.2 µM | 119 ± 7.6 µM | five | ~14 | first stimulation |  |  |  |  |  |  | Cc1ccc(C(C)C)cc1O [carvacrol] | ~50% |
|  |  |  |  |  |  | ~15 | 0.92 | < 4.6 | 0.98 ± 0.09 | 1.02 ± 0.03 | ~30 s | NCCOB(c1ccccc1)c1ccccc1 [2-APB, 2-aminoethoxydiphenyl borate] |  |
